Results of several laboratories.
Compare with care: the assays were run in different laboratories.
Cell line: A549
Read-out: cell growth or viability

SMILES	technique	tested at	time	quantity	value
COc1ccc(S(=O)(=O)ON=C2C=C(C)C(=O)C(C)=C2)cc1	–	–	–	CC50	> 30 µM
C=C(C)[C@H](CC=C(C)C)Cc1c(O)cc(OC)c(C(=O)/C=C/c2ccc(O)cc2O)c1O	MTT	–	–	IC50	57.1 µM
O=C1OC2(c3cc(Cl)c(O)cc3Oc3cc(O)c(Cl)cc32)c2ccccc21	CCK-8	–	48 h	CC50	> 200 µM
O=C(O)CCCCC#CCCCCCCCCCc1ccccc1	MTS	–	24 h	IC50	18 µM
COc1cccc2c1C(=O)c1c(O)c3c(c(O)c1C2=O)C[C@@](O)(C(=O)CO)C[C@@H]3O[C@H]1C[C@H](N)[C@H](O)[C@H](C)O1	MTT	–	48 h	IC50	1.4 µM
CCCCCCCCCC#CCCCCC(=O)O	MTS	–	24 h	IC50	16 µM
O=C1OC2(c3cc(I)c(O)c(I)c3Oc3c2cc(I)c(O)c3I)c2c(Cl)c(Cl)c(Cl)c(Cl)c21	CCK-8	–	48 h	CC50	> 200 µM
C=C(C)C(CC=C(C)C)Cc1c(O)cc(OC)c2c1O[C@H](c1ccc(O)cc1O)CC2=O (single isomer, unassigned; (-))	MTT	–	–	IC50	50.5 µM
O=C1OC2(c3ccc(O)cc3Oc3cc(O)ccc32)c2ccc(NC(=S)NCCS)cc21	CCK-8	–	48 h	CC50	> 200 µM
CCN(Cc1cnc2nc(N)nc(N)c2n1)c1ccc(C(=O)c2ccccc2)cc1	ATP luminescence	–	–	GI50	0.23 µM
O=C1OC2(c3ccccc31)c1ccc(O)c(Cl)c1Oc1c2ccc(O)c1Cl	CCK-8	–	48 h	CC50	> 200 µM
Nc1nc(N)c2nc(CNc3cccc4ccccc34)cnc2n1	ATP luminescence	–	–	GI50	1.29 µM
C=C(C)C(O)Cc1c(O)c(CC=C(C)C)c2occ(-c3ccc(O)cc3)c(=O)c2c1O (stereo not drawn)	MTT	100 µg/mL	–	viability	91.6%
O=C(O)CCCC/C=C\CCCc1ccccc1	MTS	–	–	IC50	61 µM
Nc1nc(N)c2nc(CNc3ccc(C(=O)c4ccccc4)cc3)cnc2n1	ATP luminescence	–	–	GI50	13.7 µM
